Test results from ChEMBL document CHEMBL1122498, “Improved delivery through biological membranes. 11. A redox chemical drug-delivery system and its use for brain-specific delivery of phenylethylamine” (1983).

Assays:
Type in all cases: functional
[1] = organism: Rattus norvegicus; experiment: In vitro facile oxidative conversion to the corresponding quaternary derivative 5a in rat brain homogenate
Method in brief: (§1)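 Rat brain (2.0 g) homogenized in 10 mL phosphate buffer pH 7.4, centrifuged, heated 50 °C for 5 min, recentrifuged, and diluted to 100 mL (2%). To 10 mL was added 0.2 mL of 6.25 × 10⁻⁴ M methanolic dihydro derivative. First-order k and t1/2 derived.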

[2] = organism: Rattus norvegicus; experiment: Half life during the site specific conversion to the quaternary derivative 5a in rat brain homogenate was determined; method in brief: as §1
[3] = organism: Homo sapiens; experiment: In vitro facile oxidative conversion to the corresponding quaternary derivative 5a in heparinized human whole blood
[4] = organism: Homo sapiens; experiment: Half life during the site specific conversion to the quaternary derivative 5a in heparinized human whole blood was determined
[5] = organism: Rattus norvegicus; experiment: In vitro facile oxidative conversion to the corresponding quaternary derivative 5a in rat liver homogenate
Method in brief: (§2)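 Sprague-Dawley rat liver (5.0 g) homogenized in 50 mL phosphate buffer pH 7.4, centrifuged, heated 50 °C for 5 min, recentrifuged, and diluted to 250 mL (2%). Dihydro derivative (0.2 mL of 6.25 × 10⁻⁴ M in methanol) diluted to 10 mL with homogenate. UV scans at 37 °C from 400 to 250 nm every 5 min for 1 h against a homogenate/methanol reference. First-order k and t1/2 derived.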

[6] = organism: Homo sapiens; experiment: In vitro facile oxidative conversion to the corresponding quaternary derivative 5a in fresh human plasma
Method in brief: (§3)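 Dihydro derivative in methanol (0.2 mL of 6.25 × 10⁻⁴ M) diluted to 10 mL with 20% fresh human plasma in phosphate buffer pH 7.4. Held at 37 °C with UV scans 400–250 nm every 10 min for 2 h against a plasma/methanol reference. Oxidation to the pyridinium salt followed by loss at ~350 nm and gain at 262 nm. First-order k and t1/2 derived.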

[7] = organism: Homo sapiens; experiment: Half life during the site specific conversion to the quaternary derivative 5a in fresh human plasma was determined; method in brief: as §3
[8] = organism: Rattus norvegicus; experiment: Half life during the site specific conversion to the quaternary derivative 5a in rat liver homogenate was determined; method in brief: as §2

Row | SMILES | Activity [1] | T1/2 [2] [min] | Activity [3] | T1/2 [4] [min] | Activity [5] | Activity [6] | T1/2 [7] [min] | T1/2 [8] [min]
1 | CCOC(=O)C1=CN(C)C=C(C(=O)NCCc2ccccc2)C1 | 0.174 10e-4 K s-1 | 666 | 1.13 10e-4 K s-1 | 70.2 | – | – | – | –
2 | CN1C=C(C(=O)NCCc2ccccc2)CC(C(=O)NCCc2ccccc2)=C1 | 0.084 10e-4 K s-1 | 1370 | 0.494 10e-4 K s-1 | 234 | – | – | – | –
3 | CN1C=CCC(C(=O)NCCc2ccccc2)=C1 | 4.12 10e-4 K s-1 | 28.2 | 8.4 10e-4 K s-1 | 13.7 | 8.13 10e-4 K s-1 | 1.8 10e-4 K s-1 | 64.2 | 14.4
4 | O=C(NCCc1ccccc1)C1=CN(Cc2ccccc2)C=CC1 | 2.1 10e-4 K s-1 | 55 | 4.74 10e-4 K s-1 | 24.4 | 7.5 10e-4 K s-1 | 0.74 10e-4 K s-1 | 156 | 15.3
